According to ChEMBL document CHEMBL1123394, “Systematic synthesis and biological evaluation of alpha- and beta-D-xylofuranosyl nucleosides of the five naturally occurring bases in nucleic acids and related analogues” (J Med Chem, 1986):
Converted amounts (≈) assume the structure as drawn.

Tests used:
Assay type in all cases: functional
[1] = system: HeLa; assay: Antiviral activity was measured against Coxsackie virus B4 in HeLa cells.; conditions: Homo sapiens
Outline: (§1)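 Inhibition of virus-induced cytopathogenicity in cell culture. Compounds were dissolved in growth medium at 100, 10 or 1 μg/mL or less.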

[2] = system: HeLa; assay: Antiviral activity was measured against Polio virus-1 in HeLa cells.; conditions: Homo sapiens; outline: as §1
[3] = system: HeLa; assay: Antiviral activity was measured against Vesicular stomatitis virus in HeLa cells.; conditions: Homo sapiens; outline: as §1
[4] = system: HeLa; assay: Concentration required for microscopically detectable alteration of the normal cell morphology in HeLa cells.; conditions: Homo sapiens
Outline: (§2)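 Host-cell morphology inspected microscopically for detectable alteration, with compounds in growth medium at up to 200 or 400 μg/mL.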

[5] = Antiviral activity was measured against Vesicular stomatitis virus in rabbit kidney cells.; conditions: Oryctolagus cuniculus; outline: as §1
[6] = Concentration required for microscopically detectable alteration of the normal cell morphology in PRK cells.; conditions: Oryctolagus cuniculus; outline: as §2
[7] = Antiviral activity was measured against Herpes simplex virus (HSV-1 KOS) in rabbit kidney cells.; conditions: Oryctolagus cuniculus; outline: as §1
[8] = Antiviral activity was measured against Herpes simplex virus (HSV-2 G) in rabbit kidney cells.; conditions: Oryctolagus cuniculus
Outline: (§3)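 Inhibition of virus-induced cytopathogenicity scored in cell culture monolayers. Test compounds dissolved in growth medium at 100, 10, or 1 μg/mL or less.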

[9] = Antiviral activity was measured against Vaccinia virus in rabbit kidney cells.; conditions: Oryctolagus cuniculus; outline: as §1
[10] = system: Vero; assay: Antiviral activity was measured against Coxsackie virus B4 in african green monkey kidney (Vero B) cells.; conditions: Chlorocebus sabaeus; outline: as §3
[11] = system: Vero; assay: Antiviral activity was measured against Parainfluenza virus-3 in african green monkey kidney (Vero B) cells.; conditions: Chlorocebus sabaeus; outline: as §3
[12] = system: Vero; assay: Antiviral activity was measured against Reo virus-1 in african green monkey kidney (Vero B) cells.; conditions: Chlorocebus sabaeus; outline: as §3
[13] = system: Vero; assay: Antiviral activity was measured against forest virus in african green monkey kidney (Vero B) cells.; conditions: Chlorocebus sabaeus; outline: as §3
[14] = system: Vero; assay: Antiviral activity was measured against Sindbis virus in african green monkey kidney (Vero B) cells.; conditions: Chlorocebus sabaeus; outline: as §3
[15] = system: WI-38; assay: Concentration required for microscopically detectable alteration of the normal cell morphology in Wi-38 cells.; conditions: Homo sapiens; outline: as §2
[16] = system: WI-38; assay: Antiviral activity was measured against Rhino virus-1A in human diploid (WI-38) cells.; outline: as §3
[17] = system: WI-38; assay: Antiviral activity was measured against Rhino virus-9 in human diploid (WI-38) cells.; outline: as §3
[18] = system: Vero; assay: Concentration required for microscopically detectable alteration of the normal cell morphology in Vero B cells.; conditions: Chlorocebus sabaeus; outline: as §2
[19] = Concentration required to reduce DNA synthesis in primary rabbit kidney cells using [3H-Methyl]-dThd incorporation; conditions: Oryctolagus cuniculus, read-out: ID50 (the source's name)
Outline: (§4)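 Primary rabbit kidney cells with compounds in growth medium at 100, 10, or 1 μg/mL or less. Cell number and incorporation of [3H-methyl]dThd (DNA), [3H-5]Urd (RNA) or [3H2-4,5]leucine (protein) measured. ID50 taken as the dose giving 50% reduction in cell number or in DNA, RNA or protein synthesis.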

[20] = Concentration required to reduce RNA synthesis in primary rabbit kidney cells using [3H-5]-Urd incorporation; conditions: Oryctolagus cuniculus, read-out: ID50 (the source's name); outline: as §4
[21] = Concentration required to reduce protein synthesis in primary rabbit kidney cells usingi [3H2-4,5]leucine incorporation; conditions: Oryctolagus cuniculus, read-out: ID50 (the source's name); outline: as §4
[22] = Number of living cells on the proliferation of mouse myeloma cells SP2 was measured at concentration 100 ug/mL at 0h.
Outline: (§5)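 Mouse myeloma SP2 cells seeded at 123 × 10^3 cells and exposed to compound at 1, 10 or 100 μg/mL in growth medium. Living cells counted at 0, 48 and 96 h alongside untreated controls.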

[23] = Number of living cells on the proliferation of mouse myeloma cells SP2 was measured at concentration 100 ug/mL at 48 hr.; outline: as §5
[24] = Number of living cells on the proliferation of mouse myeloma cells SP2 was measured at concentration 100 ug/mL at 96 h.; outline: as §5
[25] = Number of living cells on the proliferation of mouse myeloma cells SP2 was measured at concentration 10 ug/mL at 48 hr.; outline: as §5
[26] = Number of living cells on the proliferation of mouse myeloma cells SP2 was measured at concentration 10 ug/mL at 96 h.; outline: as §5
[27] = Number of living cells on the proliferation of mouse myeloma cells SP2 was measured at concentration 1 ug/mL at 48 hr.; outline: as §5
[28] = Number of living cells on the proliferation of mouse myeloma cells SP2 was measured at concentration 1 ug/mL at 96 h.; outline: as §5
[29] = Number of living cells on the proliferation of mouse myeloma cells SP2 was measured at concentration 1 ug/mL at 0h.; outline: as §5
[30] = Dose required to reduce primary rabbit kidney cell growth; conditions: Oryctolagus cuniculus, read-out: ID50 (the source's name); outline: as §4
[31] = system: HeLa; assay: Antiviral activity was measured against vesicular stomatitis virus in HeLa cells.; conditions: Homo sapiens; outline: as §1
[32] = Antiviral activity was measured against vesicular stomatitis virus in rabbit kidney cells.; conditions: Oryctolagus cuniculus; outline: as §1
[33] = Antiviral activity was measured against vaccinia virus in rabbit kidney cells.; conditions: Oryctolagus cuniculus; outline: as §1
[34] = system: HeLa; assay: Antiviral activity was measured against polio virus-1 in HeLa cells.; conditions: Homo sapiens; outline: as §1

Structure (SMILES) | MCC [1] [µg/mL] | MCC [4] [µg/mL] | MCC [6] [µg/mL] | MCC [7] [µg/mL] | MCC [8] [µg/mL] | MCC [10] [µg/mL] | MCC [11] [µg/mL] | MCC [12] [µg/mL] | MCC [13] [µg/mL] | MCC [14] [µg/mL] | MCC [15] [µg/mL] | MCC [16] [µg/mL] | MCC [17] [µg/mL] | MCC [18] [µg/mL] | also measured
NC(=O)c1ncn([C@@H]2O[C@H](CO)[C@@H](O)[C@H]2O)n1 [RIBAVIRIN] | 70 | ≥ 400 | > 400 | > 400 | > 400 | 70 | 20 | 7 | 70 | 70 | > 400 | 150 | 70 | ≥ 400 | MCC [2]: 70 µg/mL; MCC [3]: 20 µg/mL; MCC [5]: 100 µg/mL; MCC [9]: 7 µg/mL
Nc1ncnc2c1ncn2[C@@H]1O[C@H](CO)[C@H](O)[C@H]1O | > 40 | 100 | > 100 | > 40 | > 40 | > 40 | > 40 | > 40 | > 40 | > 40 | 200 | 20 | 20 | > 100 | IC50 [19]: 17 µg/mL (≈ 63.6 µM); IC50 [20]: 46 µg/mL (≈ 172 µM); IC50 [21]: 37 µg/mL (≈ 138 µM); No. of living cells [22]: 0.123; No. of living cells [23]: 0.008; No. of living cells [24]: 0; No. of living cells [25]: 0.048; No. of living cells [26]: 0.4; No. of living cells [27]: 0.864; No. of living cells [28]: 1.368; No. of living cells [29]: 0.123; IC50 [30]: 23 µg/mL (≈ 86.1 µM)
Nc1ncnc2c1ccn2[C@@H]1O[C@H](CO)[C@@H](O)[C@H]1O [TUBERCIDIN] | 0.2 | ≥ 1 | ≥ 0.4 | > 0.1 | > 0.1 | > 0.1 | 0.2 | 0.1 | > 0.4 | > 0.1 | 0.4 | 0.01 | 0.007 | ≥ 0.4 | MCC [31]: 0.07 µg/mL; MCC [32]: 0.07 µg/mL; MCC [33]: > 0.1 µg/mL; MCC [34]: 0.2 µg/mL
